KCNK9 inh-1: KCNK9 potassium channel inhibitors, primary screen, HEK293 cells, thallium flux | 310,000 compounds, 1.2% hits | B-score at 10 µM | Potassium channel subfamily K member 9 (Homo sapiens), Q9NPC2 | FluxOR thallium flux fluorescence; active compounds read low;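 active = ratio B-score over 3 SD below the library mean, with starting fluorescence within 5 SD of its mean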;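 note: negative B-score means less thallium flux so channel inhibition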
KCNQ1 inh: inhibitors of human KCNQ1 channel, primary screen, cell-based, thallium flux, high-throughput | B-score at 10 µM | CHO-K1 KCNQ1, FluxOR thallium flux fluorescence; active compounds read high | 310,000 compounds, 1.3% hits | AID 2642, 2010;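 active = compounds whose thallium flux B-score, printed positive for inhibition, exceeds three library SD while starting fluorescence stays within three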;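 note: channel opened by potassium depolarization with thallium stimulus after 20 min compound exposure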
KCNK3 block: human KCNK3 channel inhibitors, primary screen, CHO cells, FluxOR thallium flux, B-score. 340,000 compounds, 0.84% hits. AID 602410, 2012. FluxOR fluorescence; active compounds read low. B-score at 10 µM;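 active = B-score under library mean minus 4 SD, starting fluorescence ratio at most library mean plus 5 SD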;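 note: more negative B-score means stronger inhibition of thallium flux through KCNK3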
hERG rescue: hERG rescue from dofetilide block, primary screen, cell-based, CHO-hERG, FluxOR thallium flux, dofetilide IC70 | dofetilide IC70 present | 310,000 compounds, 0.51% hits | activation (rescue from dofetilide block), less the hit threshold, % at 10 µM;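 active = activation above the mean of controls blocked by dofetilide plus 5 SD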;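 note: thallium influx through hERG after potassium depolarization seen as dye fluorescence rise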
KCNQ1 pot: potentiators or activators of KCNQ1 channel, primary screen, cell-based, thallium flux, high-throughput; CHO-K1 KCNQ1, thallium flux FluxOR fluorescence; active compounds read high; B-score at 10 µM; Potassium voltage-gated channel subfamily KQT member 1 (Homo sapiens), P51787; 310,000 compounds, 0.35% hits;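 active = fluorescence ratio B-score, a plate-corrected score, at least three library SD, with initial intensity B-score within 5 SD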
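Material: CHO-K1 cells stably expressing KCNQ1. Medium: assay buffer for compound exposure, DMSO matched across wells. Reagent: K+/Tl+ depolarizing stimulus. Compound dosing: single-concentration screen. Times: 37 °C overnight plating, 90-min dark dye load, 20-min compound pretreatment. Technique: FluxOR Tl+ flux fluorescence.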
Kir21 block: inhibitors of mouse Kir2.1 inward-rectifier potassium channel; Inward rectifier potassium channel 2 (Mus musculus), P35561; HEK293-Kir2.1, FluxOR thallium flux fluorescence; active compounds read low; B-score at 10 µM; 310,000 compounds, 0.85% hits; AID 1672, 2009;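 active = fluorescence ratio B-score at or below minus 3 SD of library scores, with starting-brightness B-score within 2 SD, cut at about -4.2 in these data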;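 note: channel flux triggered by added potassium and thallium sulfate stimulus; B-score of peak minus minimum fluorescence over baseline after thallium stimulus; more negative B-score means stronger Kir2.1 block with less thallium influx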
Target sequence (P35561 whole entry, looked up): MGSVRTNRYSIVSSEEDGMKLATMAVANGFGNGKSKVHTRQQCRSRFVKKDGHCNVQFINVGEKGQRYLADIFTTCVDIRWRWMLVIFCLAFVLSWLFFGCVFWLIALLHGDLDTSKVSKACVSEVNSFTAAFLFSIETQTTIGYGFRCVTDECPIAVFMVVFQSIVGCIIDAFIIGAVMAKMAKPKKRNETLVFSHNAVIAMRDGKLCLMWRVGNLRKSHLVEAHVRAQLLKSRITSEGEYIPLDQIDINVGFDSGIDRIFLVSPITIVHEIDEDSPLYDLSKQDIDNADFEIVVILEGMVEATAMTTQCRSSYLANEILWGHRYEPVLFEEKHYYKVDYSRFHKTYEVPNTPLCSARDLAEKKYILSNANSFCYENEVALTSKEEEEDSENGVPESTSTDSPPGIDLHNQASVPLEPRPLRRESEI
hERG inh: hERG channel inhibition, counter-screen for Kir2.1 inhibitor project, cell-based, thallium flux; AID 2236, 2010; 320 compounds, 20% hits; hERG-expressing cells; inhibition, % at 10 µM; shares compounds with Kir21 block;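 note: host cells are CHO cells stably expressing hERG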
KCNK9 inh-2: KCNK9 channel inhibition, selectivity assay for Kir2.1 inhibitor project, cell-based | shares compounds with Kir21 block | KCNK9-expressing cells, ion flux inhibition | inhibition, % at 10 µM | 320 compounds, 5% hits
Kir21 ephys inh: mouse Kir2.1 channel blockers, Kir2.1 inhibitor project, cell-based, secondary, automated electrophysiology; shares compounds with Kir21 block; Kir2.1 cells, automated patch-clamp current inhibition; inhibition, % at 25 µM; 320 compounds, 71% hits; AID 463252, 2010
KCNQ1 inh valid: KCNQ1 potassium channel inhibitors, confirmation, cell-based, Tl flux, duplicate; 1,600 compounds, 93% hits; KCNQ1 cell line, FluxOR thallium flux fluorescence; inhibition, % at 10 µM; shares compounds with KCNQ1 inh;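 active = primary screen active, with duplicate mean exceeding buffer control mean plus 3 SD of buffer wells, cut at about 28% in these data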;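 note: 0% = buffer control ratio and 100% = XE991 inhibitor control ratio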
CHO KCNQ1 ctr: thallium flux effects in parental CHO cells, counter-screen for KCNQ1 inhibitor project, cell-based, Tl flux | fluorescence ratio (Tl flux) at 10 µM | shares compounds with KCNQ1 inh | parental CHO-K1, FluxOR thallium flux fluorescence ratio; active compounds read low; zero means no signal rise above baseline | 1,600 compounds, 21% hits;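 active = mean of duplicate thallium-flux fluorescence ratios in parental host cells more than 5 SD below the buffer control mean, cut at about 0.38 in these data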;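 note: ratio is peak minus minimum fluorescence divided by baseline fluorescence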
KCNQ1 APC inh: KCNQ1 channel inhibitors, confirmation, orthogonal assay, cell-based, automated electrophysiology. shares compounds with KCNQ1 inh. KCNQ1-CHO cells, automated patch clamp current. calls only at 10 µM. 490 compounds, 20% hits;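 active = KCNQ1 current drop exceeding 3 SD of negative control wells, seen in both duplicate runs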;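 note: steady state current during a 2 s step from -80 to +40 mV; negative values mean current inhibition and positive values mean potentiation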
KCNQ2 inh: KCNQ2 channel inhibition, selectivity assay for KCNQ1 inhibitor project, cell-based. 1,600 compounds, 71% hits. KCNQ2 cells, FluxOR thallium flux fluorescence. shares compounds with KCNQ1 inh. inhibition, % at 10 µM;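 active = mean percent inhibition of the KCNQ2 thallium signal more than 5 SD above the buffer-only control wells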;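 note: KCNQ2 expressed in CHO cells; 0% = buffer control wells and 100% = XE-991 inhibitor control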
KCNQ1-KCNE1 inh: KCNQ1/KCNE1 channel inhibition, selectivity assay for KCNQ1 inhibitor project, CHO-K1 cells, thallium flux, FluxOR. FluxOR thallium flux fluorescence. AID 652147, 2013. shares compounds with KCNQ1 inh. inhibition, % at 10 µM. 1,600 compounds, 77% hits;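 active = mean percent inhibition of duplicate wells above the buffer-only control mean plus 3 SD of those controls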;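 note: 0% = buffer only wells and 100% = XE-991 inhibitor control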
KCNK3 confirm: retest of human KCNK3 channel inhibitors, confirmation, CHO cells, FluxOR thallium flux, triplicate; AID 651638, 2012; shares compounds with KCNK3 block; FluxOR fluorescence; 0% buffer, 100% carvedilol maximal block; 2,400 compounds, 99% hits; ratio percent of control, % at 10 µM;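 active = ratio percent of control, averaged over triplicates, above buffer control mean plus 5 SD, cut at about 64% in these data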;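 note: ratio is the fluorescence rise from min to max over baseline after thallium stimulus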
KCNK3 noninduced: thallium flux inhibition in non-induced cells, primary screen, counter-screen for KCNK3 inhibitor project, cell-based, non-induced KCNK3 line, FluxOR thallium, triplicate; thallium flux ratio (lower = more inhibition) at 10 µM; shares compounds with KCNK3 block; non-induced KCNK3 parental cells; active compounds read low; 2,400 compounds, 40% hits; AID 651747, 2012;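 active = thallium flux ratio, averaged over three wells, more than 5 SD below the buffer control mean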;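 note: host cells are CHO cells without KCNK3 induction; ratio is peak minus trough fluorescence over baseline then normalized to buffer controls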
* = called active by the depositor; i = inactive; nt = not tested or not shown; + = active, no number. A selection: hits, their analogues and other compounds. The true share with any hit is near 3.7%. Unless noted, the rule behind the calls is not given here.

SMILES	KCNK9 inh-1	KCNQ1 inh	KCNK3 block	hERG rescue	KCNQ1 pot	Kir21 block	KCNQ1 inh valid	CHO KCNQ1 ctr	KCNQ2 inh	KCNQ1-KCNE1 inh	others
CCOc1ccccc1N1CCN(c2ncnc3scc(-c4ccc(OC)cc4)c23)CC1	-6.82*	8*	-9.37*	-34.5	i	-1.82	141.5*	0.351*	141.0%*	174.0%*	KCNK3 confirm=139.7*;KCNK3 noninduced=0.114*
COC(=O)CN1C(c2ccccc2O)Nc2ccc(Br)cc2C1c1ccccc1 (centres undefined)	-6.59*	8*	i	-10.1	i	0.14	98.5*	0.361*	86.0%*	132.5%*
NC1=NC[C@H](c2ccccc2)N1CCCCC1CCCCC1	i	9*	i	-14.8	i	-6.74*	116.5*	0.396	120.3%*	87.5%*	KCNQ1 APC inh=+
O=C(Nc1cccc(S(=O)(=O)N2CCCCC2)c1)c1ccco1	nt	nt	i	nt	nt	nt	nt	nt	nt	nt
Cn1c(SCc2cccc([N+](=O)[O-])c2)nc2c(c1=O)SCC2	i	i	i	-6.7	i	-1.17	nt	nt	nt	nt
CCOC(=O)c1sc(NC(=O)CSc2nc3cccnc3n2C)nc1C	i	i	i	-3.0	i	1.52	nt	nt	nt	nt
Fc1ccc(C(c2nnnn2C2CCCC2)N(Cc2ccco2)CC2CCCO2)cc1 (centres undefined)	i	i	i	-3.6	i	-0.91	nt	nt	nt	nt
Cc1ccc(CN2C(=O)C(Cc3ccccc3)Nc3ncnc(N4CCN(c5ccccc5)CC4)c32)cc1 (centres undefined)	i	i	i	-13.9	i	0.12	nt	nt	nt	nt
COc1ccc(-c2noc(CSc3ccccc3)n2)cc1OC	i	i	i	-15.4	i	1.57	nt	nt	nt	nt
NC(=O)c1nc(-c2ccco2)nc2c1[nH]c(=O)n2-c1ccc(Cl)c(Cl)c1	i	i	i	-12.9	i	-0.75	nt	nt	nt	nt
O=[N+]([O-])c1c(Nc2ccccc2O)cc(Cl)c2nonc12	i	21*	-12.2*	-34.6	i	-7.18*	183.5*	0.2*	151.3%*	+	KCNK3 confirm=154.3*;KCNK3 noninduced=0.0763*
O=C(N/N=C/c1cccc(Oc2ccccc2)c1)c1cccc(O)c1	i	i	-12.9*	-27.3	i	-8.12*	nt	nt	nt	nt	hERG inh=i;KCNK9 inh-2=i;Kir21 ephys inh=41.2%*;KCNK3 confirm=131.0*;KCNK3 noninduced=0.12*
O=S(=O)(c1ccc(F)c(Cl)c1)N1CCN(C/C=C/c2ccccc2)CC1	nt	nt	i	nt	nt	nt	nt	nt	nt	nt
Cc1cccc(NC(=O)CSc2nc3ccccc3nc2N2CC(C)OC(C)C2)c1 (centres undefined)	i	8*	-11.4*	-9.4	i	-0.88	101.5*	0.417	122.0%*	132.5%*	KCNQ1 APC inh=i;KCNK3 confirm=114.3*;KCNK3 noninduced=i
Oc1ccccc1N1CCN(c2ncnc3scc(-c4ccc(F)cc4)c23)CC1	i	9*	-9.56*	-9.7	i	1.3	121.0*	0.372*	63.3%*	151.0%*	KCNK3 confirm=115.0*;KCNK3 noninduced=0.123*
CCN(C(=O)CSc1nc2ccc(O)cc2c(=O)n1-c1ccc(OC)c(OC)c1)C1CCS(=O)(=O)C1 (centres undefined)	nt	nt	i	nt	nt	nt	nt	nt	nt	nt
CC(C)c1ccc2c(c1)C1(NN=C(c3ccccc3)S1)C(=O)N2 (centres undefined)	i	18*	-11.7*	-22.3	i	0.95	68.0*	0.354*	78.3%*	42.5%*	KCNK3 confirm=137.7*;KCNK3 noninduced=0.0953*
CC(=O)Nc1ccc(Nc2cc(C(C)C)nc3c(-c4ccccc4)c(C)nn23)cc1	i	7*	-11.9*	-12.7	i	1.83	117.5*	0.377*	77.0%*	133.5%*	KCNK3 confirm=123.0*;KCNK3 noninduced=i
Cc1cccc(N(Cc2ccccc2)C(=O)c2ccc(CS(C)(=O)=O)cc2)c1	i	i	i	-7.1	i	1.8	nt	nt	nt	nt
O=C(Nc1cccc(F)c1)N1CC=C(c2ccc(Cl)cc2)CC1	i	13*	i	-11.3	i	-0.18	131.5*	0.439	102.7%*	168.5%*	KCNQ1 APC inh=i
CCCc1c(-c2ccc(O)cc2)nn(-c2ccc(O)cc2)c1-c1ccc(O)cc1	i	13*	-8.97*	-35.6	i	-1.81	146.5*	0.254*	i	+
COc1ccc(CC(=O)N[C@@H](C)C(=O)N2CCC3(CC2)NCCc2[nH]cnc23)cc1	i	i	i	-3.3	i	-1.26	nt	nt	nt	nt
